Experimental data: ChEMBL document CHEMBL1126315, “Pyrrolobenzodiazepines and related systems. 2. Synthesis and biological properties of isonoraptazepine derivatives” (1992)

Assays:
Assay type in all cases: functional
Mus musculus [1] = experiment: Rotation number in mice was determined at 15 minutes after a dose of 10 mg/Kg
Summary of the method: (§1)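 Nomura water-wheel test: Swiss inbred mice (5 male, 5 female per group) dosed ip in 1% Tween 80, placed in a water tank with central wheel 1 h later. Wheel rotations counted by photointerrupter on the shaft, read at 9, 12 and 15 min. Mean ± SD vs vehicle controls.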

Mus musculus [2] = experiment: Compound was tested for total number of falls in 100 seconds after intraperitoneal administration of 37.5 mg/Kg in mice by rotarod test
Summary of the method: (§2)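 Mice (Swiss inbred, 5 male + 5 female per group) dosed ip in 1% Tween 80; Rota-Rod motor coordination assessed 80 min later. Falls counted over a 100 s observation period. Mean ± SEM vs vehicle controls, Dunnett t test.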

Mus musculus [3] = experiment: Compound was tested for myorelaxant action (time in seconds on the horizontal wire with forelegs) after intraperitoneal administration of 37.5 mg/Kg in mice by traction test
Summary of the method: (§3)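 Traction test on Swiss inbred mice, 10 per group (5 male, 5 female), dosed ip in 1% Tween 80; run 70 min after dosing. Time for animals to place hind legs on horizontal wire recorded in seconds. Mean ± SEM vs vehicle-treated controls, Dunnett t test.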

Mus musculus [4] = experiment: Rotation number in mice was determined at 9 minutes after a dose of 10 mg/Kg; summary of the method: as §1
Mus musculus [5] = experiment: Compound was tested for total number of movements in 5 minutes after intraperitoneal administration of 37.5 mg/Kg in mice
Summary of the method: (§4)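 Open-field spontaneous activity 60 min after ip dosing in 1% Tween 80; Swiss inbred mice, 10 per group (5 male, 5 female), placed singly in 19 × 25 cm cages and monitored continuously for 5 min. Total movements as mean ± SEM vs vehicle controls.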

Mus musculus [6] = experiment: Rotation number in mice was determined at 12 minutes after a dose of 10 mg/Kg; summary of the method: as §1
Mus musculus [7] = experiment: Total number of falls in 100 seconds after intraperitoneal administration of 75 mg/Kg in mice by rotarod test; summary of the method: as §2
Mus musculus [8] = experiment: Myorelaxant action (time in seconds on the horizontal wire with forelegs) after intraperitoneal administration of 75 mg/Kg in mice by traction test; summary of the method: as §3
Mus musculus [9] = experiment: Total number of explored holes in 5 minutes after intraperitoneal administration of 75 mg/Kg in mice
Summary of the method: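 Hole-board exploration at 65 min after ip dosing (1% Tween 80 vehicle) in Swiss inbred mice, 10 per group (5 male, 5 female). Holes explored counted by infrared detector below the hole lines over 5 min. Mean ± SEM vs vehicle controls, Dunnett t test.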

Mus musculus [10] = experiment: Total number of movements in 5 minutes after intraperitoneal administration of 75 mg/Kg in mice; summary of the method: as §4
Mus musculus [11] = experiment: Writhing number was determined against clonidine induced analgesia by the compound at an intraperitoneal dose of 10 mg/Kg in mice
Mus musculus [12] = experiment: Compound at an intraperitoneal dose of 10 mg/Kg was tested for the inhibition of abdominal constriction in mice; conditions: Abdomen, ip
Summary of the method: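 Swiss inbred mice (25 ± 3 g), 10 per group (5 male, 5 female), given compound ip in 1% Tween 80. Clonidine 0.1 mg/kg po 30 min later, then phenylquinone 3.75 mg/kg ip in 5% aqueous ethanol 20 min after that. Writhing counted by observer over 10 min starting 5 min post-injection; % inhibition relative to controls.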

Mus musculus [13] = experiment: Compound was tested for total number of movements in 5 minutes after intraperitoneal administration of 10 mg/Kg in mice
Summary of the method: (§5)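 Swiss inbred mice (25 ± 3 g), groups of 10 (5 male, 5 female), given drug ip in 1% Tween 80; vehicle-treated controls. Single sequence per animal: open-field movements counted over 5 min at 60 min, hole-board explorations (infrared counting, 5 min) at 65 min, traction-test wire time at 70 min, Rota-Rod falls over 100 s at 80 min. Mean ± SEM, Dunnett t test.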

Mus musculus [14] = experiment: Compound was tested for total number of falls in 100 seconds after intraperitoneal administration of 10 mg/Kg in mice by rotarod test; summary of the method: as §5
Mus musculus [15] = experiment: Rotation number in mice was determined at 15 minutes after a dose of 2.5 mg/Kg
Summary of the method: (§6)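 Nomura water-wheel test in Swiss inbred mice (25 ± 3 g), groups of 10 (5 male, 5 female). Drug given ip in 1% Tween 80, single dose. Mouse placed in a water tank with a central wheel 1 h after dosing. Wheel rotations counted by photointerrupter, read at 9, 12 and 15 min. Mean ± SD versus vehicle controls.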

Mus musculus [16] = experiment: Rotation number in mice was determined at 9 minutes after a dose of 5 mg/Kg; summary of the method: as §6
Mus musculus [17] = experiment: Rotation number in mice was determined at 12 minutes after a dose of 5 mg/Kg; summary of the method: as §6
Mus musculus [18] = experiment: Rotation number in mice was determined at 12 minutes after a dose of 2.5 mg/Kg; summary of the method: as §6
Mus musculus [19] = experiment: Rotation number in mice was determined at 9 minutes after a dose of 2.5 mg/Kg; summary of the method: as §6
Mus musculus [20] = experiment: Compound was tested for total number of explored holes in 5 minutes after intraperitoneal administration of 10 mg/Kg in mice; summary of the method: as §5
Mus musculus [21] = experiment: Rotation number in mice was determined at 15 minutes after a dose of 5 mg/Kg; summary of the method: as §6
Mus musculus [22] = experiment: Compound was tested for myorelaxant action (time in seconds on the horizontal wire with forelegs) after intraperitoneal administration of 10 mg/Kg in mice by traction test; summary of the method: as §5

Compound	Rotation number (Mus musculus [1])	Rotation number (Mus musculus [4])	Rotation number (Mus musculus [6])	Activity (Mus musculus [7])	Time (Mus musculus [8]) [s]	Exploratory activity (Mus musculus [9])	Spontaneous motor activity (Mus musculus [10])	further results
c1ccc2c(c1)CN1CCNCC1c1cccn1-2 (stereo unspecified)	12	17	10	–	–	–	–	Activity (Mus musculus [2]): 3; Time (Mus musculus [3]): 4.9 s; Spontaneous motor activity (Mus musculus [5]): 111
O=C1CNCC2c3cccn3-c3ccccc3CN12 (stereo unspecified)	10	15	17	–	–	–	–	–
CN1CCN2Cc3ccccc3-n3cccc3C2C1 (stereo unspecified)	11	21	16	5	4.4	3.8	96	–
O=C1CN(Cc2ccc(F)cc2)CC2c3cccn3-c3ccccc3CN12 (stereo unspecified)	–	–	–	1.8	4.2	6	178	–
CN1CC(=O)N2Cc3ccccc3-n3cccc3C2C1 (stereo unspecified)	10	17	14	8.7	1	13	90	–
CCN1CC(=O)N2Cc3ccccc3-n3cccc3C2C1 (stereo unspecified)	22	22	17	0.4	2.1	9.8	285	–
CC(=O)N1CC(=O)N2Cc3ccccc3-n3cccc3C2C1 (stereo unspecified)	49	54	57	1	3.5	10.7	121	–
CC(=O)N1CCN2Cc3ccccc3-n3cccc3C2C1 (stereo unspecified)	17	21	23	–	–	–	–	–
O=C1NCC(=O)N2Cc3ccccc3-n3cccc3C12 (stereo unspecified)	11	18	15	2.5	5.5	14.7	247	Writhing number (Mus musculus [11]): 12; inhibition in vivo at 10 mg/kg (Mus musculus [12]): 43%
O=C1CN(Cc2ccccc2)CC2c3cccn3-c3ccccc3CN12 (stereo unspecified)	31	45	41	–	–	–	–	–
C=CCN1CCN2Cc3ccccc3-n3cccc3C2C1 (stereo unspecified)	14	16	16	–	–	–	–	–
O=C1CC2c3cccn3-c3ccccc3CN2C(=O)CN1 (stereo unspecified)	27	35	27	0.6	2.3	17.2	173	–
O=C(c1ccc(Cl)cc1)N1CCN2Cc3ccccc3-n3cccc3C2C1 (stereo unspecified)	7	7	6	–	–	–	–	–
Clc1ccc(CN2CCN3Cc4ccccc4-n4cccc4C3C2)cc1 (stereo unspecified)	11	22	14	2.1	2	9.3	142	–
O=C1CN(Cc2ccc(Cl)cc2)CC2c3cccn3-c3ccccc3CN12 (stereo unspecified)	–	–	–	–	–	–	–	Writhing number (Mus musculus [11]): 8; inhibition in vivo at 10 mg/kg (Mus musculus [12]): 63%
CCN1CCN2Cc3ccccc3-n3cccc3C2C1 (stereo unspecified)	24	30	27	1.1	3.1	7.6	188	–
CN1CCN2c3ccccc3Cn3cccc3C2C1 (stereo unspecified) [APTAZAPINE]	2	8	5	6.5	8.1	0.5	59	Writhing number (Mus musculus [11]): 18; Spontaneous motor activity (Mus musculus [13]): 168; Activity (Mus musculus [14]): 5; Rotation number (Mus musculus [15]): 2; Rotation number (Mus musculus [16]): 5; inhibition in vivo at 10 mg/kg (Mus musculus [12]): 14%; Rotation number (Mus musculus [17]): 8; Rotation number (Mus musculus [18]): 3; Rotation number (Mus musculus [19]): 12; Exploratory activity (Mus musculus [20]): 8.8; Rotation number (Mus musculus [21]): 2; Time (Mus musculus [22]): 2.5 s
CN(C)CCCN1c2ccccc2CCc2ccccc21 [IMIPRAMINE]	36	48	40	–	–	–	–	Activity (Mus musculus [2]): 4.8; Time (Mus musculus [3]): 5.7 s; inhibition in vivo at 10 mg/kg (Mus musculus [12]): 100%; Spontaneous motor activity (Mus musculus [5]): 183
